DAGLB inh = diacylglycerol lipase beta (human) inhibition. HEK293T DAGLB membrane lysate, EnzChek fluorogenic substrate. inhibition, % at 5.17 µM. actives 0.059% (n = 340,000); in the data active = inhibition above about 34%;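 note: 0% = enzyme with vehicle and 100% = wells lacking enzyme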
GPR7 antag = antagonists of human GPR7 (neuropeptides B/W receptor 1); P48145; GPR7-expressing cells, fluorescence antagonist assay; inhibition, % at 4.4 µM; actives 1.1% (n = 290,000); AID 1861; in the data active = inhibition above about 16%, passing the limit was not always enough;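 note: cells stimulated with the agonist NPW; 0% = agonist with vehicle and 100% = vehicle without agonist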
Target sequence (P48145 whole entry, looked up): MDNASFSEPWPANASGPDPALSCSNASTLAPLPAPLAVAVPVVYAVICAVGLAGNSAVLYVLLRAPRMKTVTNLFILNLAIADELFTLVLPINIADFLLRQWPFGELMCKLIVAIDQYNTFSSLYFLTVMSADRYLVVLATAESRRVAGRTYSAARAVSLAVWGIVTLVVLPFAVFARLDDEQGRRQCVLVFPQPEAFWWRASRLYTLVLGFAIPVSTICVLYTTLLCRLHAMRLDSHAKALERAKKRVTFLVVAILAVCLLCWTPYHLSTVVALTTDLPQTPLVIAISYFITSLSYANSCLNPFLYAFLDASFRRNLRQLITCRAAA
TAAR1 antagonist = human TAAR1 antagonism. Q96RJ0. CHO RD-HGA16 TAAR1, Fluo-8 calcium fluorescence, antagonist. inhibition, % at 3 µM. actives 1.5% (n = 360,000). AID 624466;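 active = inhibition above a per-plate cutoff, the mean inhibition of test compounds on that plate plus 3 SD, cut at about 49% in these data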;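 note: 0% = DMSO plus EC80 beta-PEA response and 100% = DMSO alone without agonist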
Target sequence (Q96RJ0 whole entry, looked up): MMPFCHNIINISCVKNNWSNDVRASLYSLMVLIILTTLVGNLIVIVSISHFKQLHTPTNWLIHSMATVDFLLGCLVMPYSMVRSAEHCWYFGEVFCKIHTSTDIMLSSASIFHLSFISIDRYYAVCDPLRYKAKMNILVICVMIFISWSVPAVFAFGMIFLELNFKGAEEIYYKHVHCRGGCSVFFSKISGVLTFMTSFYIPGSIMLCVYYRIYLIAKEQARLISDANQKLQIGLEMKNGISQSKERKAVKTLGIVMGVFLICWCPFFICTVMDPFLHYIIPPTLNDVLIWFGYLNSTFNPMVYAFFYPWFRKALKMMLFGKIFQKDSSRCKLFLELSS
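Test system: hTAAR1-expressing CHO RD-HGA16 cells, Gα16-coupled; Probe or stimulus: EC80 β-phenethylamine stimulus; Compound dosing: single nominal final test compound concentration of 3 µM; Timing: 140 s kinetic read after compound, 140 s after agonist; Signal: Fluo-8 calcium-sensitive fluorescence; Measure: % inhibition of agonist calcium response; Controls: DMSO and EC80 PEA controls.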
MPTP block = inhibitors of mitochondrial permeability transition pore; isolated mouse mitochondria, Ca2+ swelling absorbance, 30 min; inhibition, % at 10 µM; actives 1.4% (n = 360,000); AID 602449;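 active = inhibition of 50% or more, scaled per plate between neutral and stimulator controls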;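 note: 0% = DMSO wells given calcium and 100% = 1 mM EGTA wells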
TAAR1 ag = human TAAR1 agonism. Q96RJ0. CHO RD-HGA16 TAAR1, Fluo-8 calcium fluorescence; vehicle wells 0%, saturating PEA agonist 100%. activation, % at 3 µM. actives 0.99% (n = 360,000). AID 624467;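 active = activation above the mean activation of all test compounds in the run plus 3 SD, cut at about 38% in these data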
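test system = CHO RD-HGA16 cells carrying human TAAR1 plus Gα16 | schedule = 17-24 h seeding, 75 min 37 °C dye, 30 min RT | compound dosing = 3 µM single concentration | control set = DMSO and PEA EC100 | replicates = n 1 | signal = Fluo-8 fluorescence, 5 s baseline then 140 s kinetic read | measure = percent activation vs PEA EC100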
Rh123 counter = membrane potential counter-screen of mitochondrial pore inhibitors. shares compounds with MPTP block. isolated mitochondria, Rhodamine 123 fluorescence. inhibition, % at 10 µM. actives 78% (n = 5,000); in the data active = inhibition above about 22%;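 note: 0% = DMSO vehicle and 100% = positive control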
MPTP swell DR = MPTP inhibition, dose response swelling confirmation; actives 58% (n = 780); isolated mitochondria swelling, absorbance; shares compounds with MPTP block; IC50, µM; in the data active = IC50 below about 20 µM
MPTP counter DR = MPTP inhibitor counter-screen activity, dose response; shares compounds with MPTP block; isolated mitochondria counterscreen, fluorescence read-out; IC50, µM; actives 49% (n = 780); AID 651564; in the data active = IC50 below about 80 µM
Active calls of the source: *; i = inactive; · = no result shown; ! = repeats disagree. Most compounds without a hit are left out; they make up all but 4% or so of the library.

SMILES | DAGLB inh | GPR7 antag | TAAR1 antagonist | MPTP block | TAAR1 ag | Rh123 counter | others
COc1ccc(OCC(O)CN2CCC(CN3C(=O)c4cccc5cccc(c45)C3=O)CC2)cc1 (stereo unspecified) | 0 | · | -10 | 19 | 10 | ·
C=CC[C@@H](CC(=O)NCCO)C(=O)N[C@@H](COC(=O)[C@@H](CC=C)CC(=O)OC(C)(C)C)Cc1ccccc1 | 0 | · | 9 | -1 | 16 | ·
CCOC(=O)C1=C(COCCN)NC(C)=C(C(=O)OC)C1c1ccccc1Cl (stereo unspecified) | 4 | · | 6 | 99* | 37 | -21 | MPTP swell DR=4*;MPTP counter DR=72*!
CCOC(=O)Cc1csc(SCC(=O)c2c(N)n(CC(C)C)c(=O)n(C)c2=O)n1 | -3 | 9 | 25 | 78* | 17 | 24*
COc1ccc(C2CC(=O)C(c3cccc(Cl)c3)=CN2Cc2ccccc2)cc1 (stereo unspecified) | · | · | -14 | · | 6 | ·
O=C(COc1ccc2ccccc2c1Br)Nc1cccnc1 | -1 | 20 | -14 | 0 | 8 | ·
CCOc1ccc(C(=O)C(CN2CCOCC2)c2ccccc2)cc1 (stereo unspecified) | 6 | 13 | -1 | 1 | 13 | ·
C[C@H](CO)N1C[C@H](C)[C@H](CN(C)C(=O)Nc2ccccc2)OCc2cnnn2CCCC1=O | 1 | · | -21 | 0 | 2 | ·
CN(C(=S)Nc1ccc(SC(F)F)cc1)c1ccc(O)cc1 | -1 | 5 | 20 | 97* | 7 | 82*
CC1(C(=O)Nc2ccc3[nH]ncc3c2)CCN1C(=O)C1(c2ccccc2)CC1 (stereo unspecified) | · | · | 11 | 1 | 1 | ·
O=C(c1ccc(CSc2nc3ccncc3[nH]2)cc1)N1CCN(c2cccc(Cl)c2)CC1 | 4 | -2 | 43 | 90* | 3 | 103*
CCOc1ccc(-c2c(C(=O)N/N=C/c3ccncc3)nnn2-c2nonc2N)cc1 | 1 | 5 | -29 | -1 | 13 | ·
O=C(Nc1cccc(Cl)c1)O/N=C\c1ccncc1 | 1 | -4 | 3 | 82* | 14 | 93*
CCCNC(=S)N1CCN(c2nc(-c3cccc(OC)c3)cs2)CC1 | -3 | 0 | 26 | 1 | 8 | ·
Cc1cc(O)cc2c1C1CCC3(C)C(=O)CCC3C1C=C2 (stereo unspecified) | 3 | · | 2 | 1 | 1 | ·
COc1cc(/C=N/NC(=O)c2cc(-c3ccccc3)nc3ccccc23)ccc1O | -2 | -11 | 35 | 0 | 11 | ·
Cc1ccc(NC(=S)NC(NC(=O)C(C)(C)C)C(Cl)(Cl)Cl)c(C)c1 (stereo unspecified) | -2 | 2 | 10 | 57* | 8 | 64*
Cc1ccc(NC(=O)C(=O)NCc2ccc(/C=C(/C#N)C(=O)NCc3cccnc3)o2)cc1C | 2 | -3 | 12 | 60* | 2 | 76*
CNc1ccccc1C(=O)OCC(=O)Nc1ccc2c(c1)OCO2 | -8 | · | -5 | -2 | 3 | ·
COc1ccc(Cn2cc(CN3CC(N4CCCC4)CS3(=O)=O)nn2)cc1 (stereo unspecified) | · | · | -6 | -1 | 1 | ·
Cc1ccc2nc(N(CCCN(C)C)C(=O)CS(=O)(=O)c3ccccc3)sc2c1 | -1 | · | 0 | 47 | 4 | ·
Cc1ccc(C(=O)CCC(=O)N2CCN(C/C=C/c3ccccc3)CC2)cc1 | 0 | · | -40 | -1 | -1 | ·
COc1ccc(C(=O)OCC(=O)c2c[nH]c3ccccc23)c(OC)c1 | -2 | · | 41 | 0 | 10 | ·
Cc1nnc2ccc(Oc3ccc(-c4ccccc4)cc3)nn12 | 1 | -2 | 29 | 74* | 3 | 66*
O=C(NCCCN1CCOCC1)c1cc(S(=O)(=O)N2CCOCC2)c(Cl)cc1Cl | 0 | · | -16 | 0 | 13 | ·
SMILES | DAGLB inh | GPR7 antag | TAAR1 antagonist | MPTP block | TAAR1 ag | Rh123 counter | others
O=[N+]([O-])c1ccc(NN=Cc2cc(Br)ccc2O)nc1 | 8 | · | 13 | 75* | 6 | 59*
CCOC(=O)C(C)On1c(-c2cccc(Cl)c2)nc2ccc([N+](=O)[O-])cc21 (stereo unspecified) | -3 | 5 | 44 | 87* | 20 | 99*
COC(=O)c1ccc(N2CCN(S(=O)(=O)c3ccc(C)cc3)CC2)c([N+](=O)[O-])c1 | -2 | 14 | -11 | 56* | 5 | 65*
CCCCNC(=O)C(NC(=O)c1cnc(C)cn1)C(=O)c1ccccc1 (stereo unspecified) | · | · | 2 | 0 | 0 | ·
CSc1ccccc1OC1CCN(Cc2ccccc2)CC1 | -11 | 8 | -14 | 54* | 5 | 0 | MPTP swell DR=i;MPTP counter DR=63*
Nc1nonc1N/N=C/c1c(O)ccc2ccccc12 | 5 | 11 | 17 | 56* | 16 | 74*
CCOc1ccc(C(=O)Nc2cccc([N+](=O)[O-])c2)cc1Br | 0 | -6 | 9 | 80* | 6 | 69*
COc1ccccc1NC(=O)Cc1coc2cc(C)ccc12 | -2 | 8 | 7 | 1 | 0 | ·
Oc1ccc(CCc2ccccn2)cc1 | -3 | · | -10 | 1 | 4 | ·
CC(C)(C)c1ccc(C(O)CCCN2CCC(C(O)(c3ccccc3)c3ccccc3)CC2)cc1 (stereo unspecified) | 2 | 10 | 4 | 92* | 14 | -20
COc1ccc(C(C)(C)C)cc1N1C(=O)[C@@H]2CSCCS(=O)(=O)N2C1=O | · | · | -1 | · | -1 | ·
N=c1c2c(-c3ccccc3)c(-c3ccccc3)n(Cc3ccco3)c2ncn1CCCN1CCOCC1 | 3 | -2 | 4 | 71* | 13 | -4
CN(C)c1cccc2c(S(=O)(=O)NC(=O)[C@H]3O[C@@H](n4ccc(=O)[nH]c4=O)[C@H](O)[C@@H]3O)cccc12 | · | · | -22 | · | 4 | ·
FC(F)(F)c1cccc(NC(=S)Nc2ccc(Cl)cc2Cl)c1 | -1 | -9 | 22 | 98* | 7 | 109*
Cc1cc(C)c(S(=O)(=O)/N=C2\C=C(NS(=O)(=O)c3ccccc3)C(=O)c3ccccc32)c(C)c1 | 22 | -4 | -13 | 87* | -1 | 35*
Cc1ccc(CNC(=S)Nc2ccc(OC(F)F)cc2C)cc1 | -3 | 8 | 20 | 9 | 2 | ·
CCCCn1c(SCC(=O)c2ccc(O)c(O)c2)nc2ccsc2c1=O | 21 | 8 | · | 52* | · | 30*
N#CCCn1c(SCC(=O)NCc2ccco2)nc2ccccc21 | -1 | -1 | -3 | 74* | 4 | -2 | MPTP swell DR=i;MPTP counter DR=>80
COc1ccc(Cc2nc3c([nH]2)c(=O)n(C)c(=O)n3C)cc1OC | 1 | · | -14 | -1 | 0 | ·

Compound activity (PubChem BioAssay)
